Test results published in ChEMBL document CHEMBL2086252, “Syntheses and evaluation of anticonvulsant activity of novel branched alkyl carbamates” (J Med Chem, 2012).
Calls of active or inactive are those of the source. The rule behind the calls is not given here.

How the values were obtained:
Rattus norvegicus [1] = assay: Anticonvulsant activity in po dosed Sprague-Dawley albino rat assessed as protection against maximal electroshock-induced seizures; assay type: functional
How it was run: (§1)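 Quantitative testing: rats dosed orally or ip in MES and scMet tests, and mice dosed ip, including the 6 Hz (32 mA) psychomotor seizure test. ED50 and TD50 were reported in mg/kg with ranges in parentheses. Protective index was calculated as TD50/ED50.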

Rattus norvegicus [2] = assay: Anticonvulsant activity in Sprague-Dawley albino rat assessed as protection against maximal electroshock-induced seizures at 30 mg/kg, po after 30 mins; assay type: functional, organism-based; parameters: dose 30 mg/kg
How it was run: (§2)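 Rats dosed orally. Anti-MES protection was scored as animals protected over animals tested at each time after dosing. Neurotoxicity was scored as motor impairment or sedation, as animals affected over animals tested.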

Rattus norvegicus [3] = assay: Neurotoxicity in pilocarpine-induced status epilepticus Sprague-Dawley albino rat model assessed as minimal motor impairment at 100 mg/kg, ip after 1 hr by rotarod test; assay type: toxicity, organism-based; parameters: dose 100 mg/kg, route intraperitoneal; conditions: in vivo
Mus musculus [4] = assay: Anticonvulsant activity in albino CF1 mouse assessed as protection against maximal electroshock-induced seizures at 30 mg/kg, ip after 4 hrs; assay type: functional, organism-based; parameters: dose 30 mg/kg
How it was run: (§3)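 Mice dosed ip at 30, 100 or 300 mg/kg, then tested 0.5 h and 4 h after administration in the MES or scMet test. Protection was recorded as animals protected over animals tested. Neurotoxicity was recorded as motor impairment or sedation, as animals affected over animals tested.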

Mus musculus [5] = assay: Anticonvulsant activity in albino CF1 mouse assessed as protection against maximal electroshock-induced seizures at 30 mg/kg, ip after 0.5 hrs; assay type: functional, organism-based; parameters: dose 30 mg/kg; how it was run: as §3
Rattus norvegicus [6] = assay: Anticonvulsant activity in Sprague-Dawley albino rat assessed as protection against maximal electroshock-induced seizures at 100 mg/kg, po after 4 hrs; assay type: functional, organism-based; parameters: dose 100 mg/kg; how it was run: as §2
Mus musculus [7] = assay: Neurotoxicity in albino CF1 mouse assessed as minimal motor impairment at 300 mg/kg, ip after 0.5 hrs by rotarod test; assay type: toxicity, organism-based; parameters: dose 300 mg/kg, route intraperitoneal; conditions: in vivo; how it was run: as §3
Mus musculus [8] = assay: Neurotoxicity in albino CF1 mouse assessed as minimal motor impairment at 30 mg/kg, ip after 4 hrs by rotarod test; assay type: toxicity, organism-based; parameters: dose 30 mg/kg, route intraperitoneal; conditions: in vivo; how it was run: as §3
Mus musculus [9] = assay: Neurotoxicity in albino CF1 mouse assessed as minimal motor impairment at 300 mg/kg, ip after 4 hrs by rotarod test; assay type: toxicity, organism-based; parameters: dose 300 mg/kg, route intraperitoneal; conditions: in vivo; how it was run: as §3
Mus musculus [10] = assay: Anticonvulsant activity in albino CF1 mouse assessed as protection against subcutaneous metrazol-induced seizures at 100 mg/kg, ip after 4 hrs; assay type: functional, organism-based; parameters: dose 100 mg/kg; how it was run: as §3
Rattus norvegicus [11] = assay: Neurotoxicity in pilocarpine-induced status epilepticus Sprague-Dawley albino rat model assessed as minimal motor impairment at 100 mg/kg, ip after 4 hrs by rotarod test; assay type: toxicity, organism-based; parameters: dose 100 mg/kg, route intraperitoneal; conditions: in vivo
Rattus norvegicus [12] = assay: Neurotoxicity in Sprague-Dawley albino rat assessed as minimal motor impairment at 30 mg/kg, po by rotarod test; assay type: toxicity, organism-based; parameters: dose 30 mg/kg, route oral; conditions: in vivo; how it was run: as §2
Mus musculus [13] = assay: Anticonvulsant activity in albino CF1 mouse assessed as protection against subcutaneous metrazol-induced seizures at 300 mg/kg, ip after 4 hrs; assay type: functional, organism-based; parameters: dose 300 mg/kg; how it was run: as §3
Rattus norvegicus [14] = assay: Anticonvulsant activity in Sprague-Dawley albino rat assessed as protection against maximal electroshock-induced seizures at 30 mg/kg, po after 4 hrs; assay type: functional, organism-based; parameters: dose 30 mg/kg; how it was run: as §2
Rattus norvegicus [15] = assay: Neurotoxicity in Sprague-Dawley albino rat assessed as minimal motor impairment at 100 mg/kg, po by rotarod test; assay type: toxicity, organism-based; parameters: dose 100 mg/kg, route oral; conditions: in vivo; how it was run: as §2
Mus musculus [16] = assay: Anticonvulsant activity in albino CF1 mouse assessed as protection against subcutaneous metrazol-induced seizures at 100 mg/kg, ip after 0.5 hrs; assay type: functional, organism-based; parameters: dose 100 mg/kg; how it was run: as §3
Mus musculus [17] = assay: Anticonvulsant activity in albino CF1 mouse assessed as protection against maximal electroshock-induced seizures at 300 mg/kg, ip after 4 hrs; assay type: functional, organism-based; parameters: dose 300 mg/kg; how it was run: as §3
Rattus norvegicus [18] = assay: Neurotoxicity in pilocarpine-induced status epilepticus Sprague-Dawley albino rat model assessed as minimal motor impairment at 100 mg/kg, ip after 2 hrs by rotarod test; assay type: toxicity, organism-based; parameters: dose 100 mg/kg, route intraperitoneal; conditions: in vivo
Rattus norvegicus [19] = assay: Neurotoxicity in pilocarpine-induced status epilepticus Sprague-Dawley albino rat model assessed as minimal motor impairment at 300 mg/kg, ip after 2 hrs by rotarod test; assay type: toxicity, organism-based; parameters: dose 300 mg/kg, route intraperitoneal; conditions: in vivo
How it was run: (§4)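 Rat pilocarpine status epilepticus model: test carbamate given at 0 or 30 min after the first observed Racine stage 3 motor seizure, which marks SE onset. Neurotoxicity was scored within the same model.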

Rattus norvegicus [20] = assay: Protective index, ratio of TD50 for po dosed Sprague-Dawley albino rat by rotarod test to ED50 for po dosed Sprague-Dawley albino rat by subcutaneous metrazol seizures test; assay type: functional
How it was run: (§5)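 Protective index calculated as TD50/ED50, with TD50 and ED50 taken from the same species and dosing route.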

Mus musculus [21] = assay: Neurotoxicity in albino CF1 mouse assessed as minimal motor impairment at 100 mg/kg, ip after 4 hrs by rotarod test; assay type: toxicity, organism-based; parameters: dose 100 mg/kg, route intraperitoneal; conditions: in vivo; how it was run: as §3
Mus musculus [22] = assay: Anticonvulsant activity in albino CF1 mouse assessed as protection against subcutaneous metrazol-induced seizures at 300 mg/kg, ip after 0.5 hrs; assay type: functional, organism-based; parameters: dose 300 mg/kg; how it was run: as §3
Mus musculus [23] = assay: Anticonvulsant activity in albino CF1 mouse assessed as protection against subcutaneous metrazol-induced seizures at 30 mg/kg, ip after 0.5 hrs; assay type: functional, organism-based; parameters: dose 30 mg/kg; how it was run: as §3
Rattus norvegicus [24] = assay: Anticonvulsant activity in Sprague-Dawley albino rat assessed as protection against maximal electroshock-induced seizures at 30 mg/kg, po after 2 hrs; assay type: functional, organism-based; parameters: dose 30 mg/kg; how it was run: as §2
Mus musculus [25] = assay: Neurotoxicity in albino CF1 mouse assessed as minimal motor impairment at 30 mg/kg, ip after 0.5 hrs by rotarod test; assay type: toxicity, organism-based; parameters: dose 30 mg/kg, route intraperitoneal; conditions: in vivo; how it was run: as §3
Rattus norvegicus [26] = assay: Anticonvulsant activity in po dosed Sprague-Dawley albino rat assessed as protection against subcutaneous metrazol-induced seizures; assay type: functional; how it was run: as §1
Mus musculus [27] = assay: Anticonvulsant activity in albino CF1 mouse assessed as protection against maximal electroshock-induced seizures at 300 mg/kg, ip after 0.5 hrs; assay type: functional, organism-based; parameters: dose 300 mg/kg; how it was run: as §3
[28] = Neurotoxicity in po dosed Sprague-Dawley albino rat assessed as minimal motor impairment by rotarod test; assay type: toxicity, organism-based; conditions: in vivo
How it was run: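 Rats dosed orally; 4 rats per time point after dosing. Neurotoxicity was scored as motor impairment or sedation and reported as number of animals affected over number tested.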

Mus musculus [29] = assay: Anticonvulsant activity in albino CF1 mouse assessed as protection against subcutaneous metrazol-induced seizures at 30 mg/kg, ip after 4 hrs; assay type: functional, organism-based; parameters: dose 30 mg/kg; how it was run: as §3
Rattus norvegicus [30] = assay: Protective index, ratio of TD50 for po dosed Sprague-Dawley albino rat by rotarod test to ED50 for po dosed Sprague-Dawley albino rat by maximal electroshock seizures test; assay type: functional; how it was run: as §5
Rattus norvegicus [31] = assay: Neurotoxicity in pilocarpine-induced status epilepticus Sprague-Dawley albino rat model assessed as minimal motor impairment at 300 mg/kg, ip after 4 hrs by rotarod test; assay type: toxicity, organism-based; parameters: dose 300 mg/kg, route intraperitoneal; conditions: in vivo; how it was run: as §4
Mus musculus [32] = assay: Anticonvulsant activity in albino CF1 mouse assessed as protection against maximal electroshock-induced seizures at 100 mg/kg, ip after 4 hrs; assay type: functional, organism-based; parameters: dose 100 mg/kg; how it was run: as §3
Rattus norvegicus [33] = assay: Neurotoxicity in pilocarpine-induced status epilepticus Sprague-Dawley albino rat model assessed as minimal motor impairment at 100 mg/kg, ip after 0.5 hrs by rotarod test; assay type: toxicity, organism-based; parameters: dose 100 mg/kg, route intraperitoneal; conditions: in vivo
Rattus norvegicus [34] = assay: Anticonvulsant activity in Sprague-Dawley albino rat assessed as protection against maximal electroshock-induced seizures at 100 mg/kg, po after 30 mins; assay type: functional, organism-based; parameters: dose 100 mg/kg; how it was run: as §2
Rattus norvegicus [35] = assay: Anticonvulsant activity in Sprague-Dawley albino rat assessed as protection against maximal electroshock-induced seizures at 30 mg/kg, po after 1 hr; assay type: functional, organism-based; parameters: dose 30 mg/kg; how it was run: as §2
Rattus norvegicus [36] = assay: Neurotoxicity in pilocarpine-induced status epilepticus Sprague-Dawley albino rat model assessed as minimal motor impairment at 300 mg/kg, ip after 0.25 hr by rotarod test; assay type: toxicity, organism-based; parameters: dose 300 mg/kg, route intraperitoneal; conditions: in vivo; how it was run: as §4
Rattus norvegicus [37] = assay: Anticonvulsant activity in Sprague-Dawley albino rat assessed as protection against maximal electroshock-induced seizures at 30 mg/kg, po after 15 mins; assay type: functional, organism-based; parameters: dose 30 mg/kg; how it was run: as §2
Rattus norvegicus [38] = assay: Neurotoxicity in pilocarpine-induced status epilepticus Sprague-Dawley albino rat model assessed as minimal motor impairment at 300 mg/kg, ip after 1 hr by rotarod test; assay type: toxicity, organism-based; parameters: dose 300 mg/kg, route intraperitoneal; conditions: in vivo; how it was run: as §4
Rattus norvegicus [39] = assay: Neurotoxicity in pilocarpine-induced status epilepticus Sprague-Dawley albino rat model assessed as minimal motor impairment at 300 mg/kg, ip after 0.5 hrs by rotarod test; assay type: toxicity, organism-based; parameters: dose 300 mg/kg, route intraperitoneal; conditions: in vivo; how it was run: as §4
Mus musculus [40] = assay: Anticonvulsant activity in albino CF1 mouse assessed as protection against maximal electroshock-induced seizures at 100 mg/kg, ip after 0.5 hrs; assay type: functional, organism-based; parameters: dose 100 mg/kg; how it was run: as §3

In the case of `CCCC(CCC)COC(N)=O`, the ED50 (Rattus norvegicus [1]) is reported as 35 mg/kg, the Activity (Rattus norvegicus [2]) is reported as “inactive” and the Activity (Rattus norvegicus [3]) is reported as “Non-toxic”. For the same molecule, the Activity (Mus musculus [4]) was “inactive”, the Activity (Mus musculus [5]) was “inactive” and the Activity (Rattus norvegicus [6]) was “inactive”. The Activity (Mus musculus [7]) was “Toxic”, the Activity (Mus musculus [8]) was “Non-toxic” and the Activity (Mus musculus [9]) was “Toxic”. The Activity (Mus musculus [10]) was “inactive”, the Activity (Rattus norvegicus [11]) was “Non-toxic” and the Activity (Rattus norvegicus [12]) was “Non-toxic”. For the same molecule, the Activity (Mus musculus [13]) was “Active”, the Activity (Rattus norvegicus [14]) was “inactive” and the Activity (Rattus norvegicus [15]) was “Non-toxic”. For the same molecule, the Activity (Mus musculus [16]) was “inactive”, the Activity (Mus musculus [17]) was “Active” and the Activity (Rattus norvegicus [18]) was “Non-toxic”. The Activity (Rattus norvegicus [19]) was “Toxic”, the “Ratio TD50/ED50” value (Rattus norvegicus [20]) was >4 and the Activity (Mus musculus [21]) was “Non-toxic”. The Activity (Mus musculus [22]) was “Active”, the Activity (Mus musculus [23]) was “inactive” and the Activity (Rattus norvegicus [24]) was “inactive”. For the same molecule, the Activity (Mus musculus [25]) was “Non-toxic”, the ED50 (Rattus norvegicus [26]) was > 125 mg/kg and the Activity (Mus musculus [27]) was “Active”. The TD50 [28] was > 500 mg/kg, the Activity (Mus musculus [29]) was “inactive” and the “Ratio TD50/ED50” value (Rattus norvegicus [30]) was >14. For the same molecule, the Activity (Rattus norvegicus [31]) was “Toxic”, the Activity (Mus musculus [32]) was “inactive” and the Activity (Rattus norvegicus [33]) was “Non-toxic”. The Activity (Rattus norvegicus [34]) was “Active”, the Activity (Rattus norvegicus [35]) was “inactive” and the Activity (Rattus norvegicus [36]) was “Toxic”. The Activity (Rattus norvegicus [37]) was “inactive”, the Activity (Rattus norvegicus [38]) was “Toxic” and the Activity (Rattus norvegicus [39]) was “Toxic”. For the same molecule, the Activity (Mus musculus [40]) was “Active”.
